Measured values published in ChEMBL document CHEMBL1649298, “Correlation between vancomycin MIC values and those of other agents against gram-positive bacteria among patients with bloodstream infections caused by methicillin-resistant Staphylococcus aureus” (2009).
Values after ≈ are worked out from the molar mass of the structure shown.

Assays:
Type in all cases: functional
Staphylococcus aureus [1] = experiment: Antibacterial activity against methicillin-resistant Staphylococcus aureus isolated form patient blood measured after 18 to 24 hrs on day 1 isolation by Etest
Summary of the method: (§1)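 MRSA bloodstream isolates came from 120 patients at a tertiary care hospital between January 2005 and May 2007. MICs were read by Etest. Each patient's isolates were grouped as day 1 (index) or post-day 1 (subsequent).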

Staphylococcus aureus [2] = experiment: Antibacterial activity against methicillin-resistant Staphylococcus aureus isolated form patient blood measured after 18 to 24 hrs on day 1 post isolation by Etest; summary of the method: as §1
Staphylococcus aureus [3] = experiment: microbe, parasite or virus in culture

| Compound | MIC50 (Staphylococcus aureus [1]) | MIC90 (Staphylococcus aureus [1]) | MIC50 (Staphylococcus aureus [2]) | MIC90 (Staphylococcus aureus [2]) | MIC (Staphylococcus aureus [1]) | MIC (Staphylococcus aureus [2]) | MIC (Staphylococcus aureus [3]) | MIC50 (Staphylococcus aureus [3]) | MIC90 (Staphylococcus aureus [3]) |
| --- | --- | --- | --- | --- | --- | --- | --- | --- | --- |
| CN[C@H](CC(C)C)C(=O)N[C@H]1C(=O)N[C@@H](CC(N)=O)C(=O)N[C@H]2C(=O)N[C@H]3C(=O)N[C@H](C(=O)N[C@H](C(=O)O)c4cc(O)cc(O)c4-c4cc3ccc4O)[C@H](O)c3ccc(c(Cl)c3)Oc3cc2cc(c3O[C@@H]2O[C@H](CO)[C@@H](O)[C@H](O)[C@H]2O[C@H]2C[C@](C)(N)[C@H](O)[C@H](C)O2)Oc2ccc(cc2Cl)[C@H]1O [VANCOMYCIN] | 1.5 µg/mL (≈ 1.04 µM) | 1.5 µg/mL (≈ 1.04 µM) | 1.5 µg/mL (≈ 1.04 µM) | 2 µg/mL (≈ 1.38 µM) | – | – | – | – | – |
| CC(=O)NC[C@H]1CN(c2ccc(N3CCOCC3)c(F)c2)C(=O)O1 [LINEZOLID] | 0.75 µg/mL (≈ 2.22 µM) | 1.5 µg/mL (≈ 4.45 µM) | 1 µg/mL (≈ 2.96 µM) | 1.5 µg/mL (≈ 4.45 µM) | 0.38 µg/mL (≈ 1.13 µM) | 0.38 µg/mL (≈ 1.13 µM) | 0.75 µg/mL (≈ 2.22 µM) | 0.75 µg/mL (≈ 2.22 µM) | 1 µg/mL (≈ 2.96 µM) |
| CN(C)c1cc(NC(=O)CNC(C)(C)C)c(O)c2c1C[C@H]1C[C@H]3[C@H](N(C)C)C(O)=C(C(N)=O)C(=O)[C@@]3(O)C(O)=C1C2=O [TIGECYCLINE] | 0.19 µg/mL (≈ 0.324 µM) | 0.25 µg/mL (≈ 0.427 µM) | 0.19 µg/mL (≈ 0.324 µM) | 0.25 µg/mL (≈ 0.427 µM) | 0.09 µg/mL (≈ 0.154 µM) | 0.09 µg/mL (≈ 0.154 µM) | 0.09 µg/mL (≈ 0.154 µM) | 0.13 µg/mL (≈ 0.222 µM) | 0.2 µg/mL (≈ 0.341 µM) |
| CCCCCCCCCC(=O)N[C@@H](Cc1c[nH]c2ccccc12)C(=O)N[C@H](CC(N)=O)C(=O)N[C@@H](CC(=O)O)C(=O)N[C@@H]1C(=O)NCC(=O)N[C@@H](CCCN)C(=O)N[C@@H](CC(=O)O)C(=O)N[C@H](C)C(=O)N[C@@H](CC(=O)O)C(=O)NCC(=O)N[C@H](CO)C(=O)N[C@@H]([C@H](C)CC(=O)O)C(=O)N[C@@H](CC(=O)c2ccccc2N)C(=O)O[C@@H]1C | 0.5 µg/mL (≈ 0.309 µM) | 0.75 µg/mL (≈ 0.463 µM) | 0.5 µg/mL (≈ 0.309 µM) | 1 µg/mL (≈ 0.617 µM) | 0.13 µg/mL (≈ 0.0802 µM) | 0.19 µg/mL (≈ 0.117 µM) | 0.13 µg/mL (≈ 0.0802 µM) | 0.38 µg/mL (≈ 0.234 µM) | 0.75 µg/mL (≈ 0.463 µM) |
